Here are results for five compounds from ChEMBL document CHEMBL1828611, “Bisphosphonamidate clodronate prodrug exhibits potent anticancer activity in non-small-cell lung cancer cells” (J Med Chem, 2011).

The subject of data set [1] is A549. Description: Anticancer activity against human A549 cells assessed as growth inhibition up to 1 mM by MTS assay. The data set is classed as functional, cell-based. A digest of the protocol:
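A549 cells, plated at 1.5 × 10^3 per well and left to adhere overnight, treated for 24, 48 or 72 h with compounds serially diluted in DMSO (1% DMSO final). MTS dye was added for 40 min to 2 h and absorbance read at 490 nm. Values were expressed as percent of vehicle control; IC50 was taken from nonlinear dose-response fitting.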

Data set [2] has as its system A549. The data set is described as follows: Cell cycle arrest in human A549 cells assessed as accumulation of cells in G2 phase after 24 hrs measured using propidium iodide staining by FACS analysis. The data set is classed as functional, cell-based.
For data set [3], the system named is A549. Description: Antiproliferative activity against human A549 cells after 48 hrs by MTS assay. The following applies: A549, 48 h. The data set is classed as functional, cell-based. The method, boiled down:
(§1)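 A549 cells were seeded at 1.5 × 10^3 per well, adhered overnight, and treated over 0.2–300 μM (final 1% DMSO). After treatment, MTS was added for 40 min–2 h and A490 read. Absorbance was converted to percent of vehicle control, and IC50 was obtained by nonlinear dose-response fit.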
For orientation: Formazan colour is commonly taken as a measure of viable cells.

For data set [4], the system named is A549. The data set is described as follows: Antiproliferative activity against human A549 cells after 24 hrs by MTS assay. Type of data set: functional, cell-based. The following applies: A549, 24 h. A digest of the protocol: as §1
Data set [5] has as its system A549. Description: Ratio of EC50 for human A549 cells after 48 hrs by trypan blue exclusion assay to IC50 for human A549 cells after 48 hrs by MTS assay. Type of data set: functional.
Data set [6] relates to A549. Description: Drug uptake in human A549 cells assessed per 10^4 cells at 30 uM after 8 hrs by LC/MS/MS analysis. Type of data set: ADME, cell-based. The conditions noted are these: a549, 8 h. A digest of the protocol:
(§2)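 A549 cells were plated at 1.3 × 10^5 per well in 6-well plates and treated at 0, 10 or 30 μM for 8 h. Cells were washed, trypsinized and counted by trypan blue, and pellets were frozen. Lysates in acetonitrile with temazepam internal standard were analysed by LC-MS-MS on a C18 column (isocratic acetonitrile/water 60:40, 0.1% formic acid). Results are reported as ng/10^4 cells.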

Data set [7] has as its system A549. Description: Anticancer activity in human A549 cells assessed as decrease in viable cells after 72 hrs by trypan blue exclusion assay. The conditions noted are these: A549, 72 h. Type of data set: functional, cell-based. The method, boiled down:
(§3)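 A549 cells (RPMI 1640, 10% FBS) were plated at 1.7 × 10^4 per well in 12-well plates, adhered overnight, and dosed from 100X DMSO stocks (final 1% DMSO). Floating and trypsinized cells were pooled, mixed 1:1 with 0.04% trypan blue and viable cells counted. Counts were expressed as percent of control per time point; EC50 is the concentration giving a 50% decrease in cell number.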

Data set [8] has as its system A549. Description: Antiproliferative activity against human A549 cells after 72 hrs by MTS assay. The data set is classed as functional, cell-based. The conditions noted are these: A549, 72 h. A digest of the protocol:
as §1

Data set [9] concerns A549. Description: Drug uptake in human A549 cells after 8 hrs by LC/MS/MS analysis. The conditions noted are these: a549, 8 h. The data set is classed as ADME, cell-based. A digest of the protocol: as §2
Data set [10] has as its system A549. The data set is described as follows: Anticancer activity in human A549 cells assessed as decrease in viable cells after 24 hrs by trypan blue exclusion assay. The data set is classed as functional. The method, boiled down: as §3
The test system of data set [11] is A549. The data set is described as follows: Prodrug conversion in human A549 cells assessed as intracellular formation of methylenebis(hydrogen phosphonate) at 10 to 30 uM after 8 hrs using MTBSTFA by LC/MS/MS analysis. The data set is classed as ADME, cell-based. The following applies: a549, 8 h. A digest of the protocol: (§4)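 A549 cells, plated at 1.3 × 10^5 per well, dosed for 8 h, PBS-washed, trypsinized, counted by trypan blue, then pellets PBS-washed and frozen at −80°C. Lysate was derivatized with MTBSTFA to tetra-silyl bisphosphonate for 1 h, cooled, diluted 1:5 in acetonitrile, and analysed by LC-MS-MS (C18, isocratic acetonitrile/water 70:30, 0.1% formic acid, 0.2 mL/min). Detection was qualitative.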

The subject of data set [12] is A549. The data set is described as follows: Anticancer activity in human A549 cells assessed as decrease in viable cells after 48 hrs by trypan blue exclusion assay. The following applies: A549, 48 h. The data set is classed as functional, cell-based. The method, boiled down: as §3
For data set [13], the system named is A549. Description: Drug uptake in human A549 cells assessed per 10^4 cells at 10 uM after 8 hrs by LC/MS/MS analysis. Type of data set: ADME, cell-based. The conditions noted are these: a549, 8 h. The method, boiled down: as §2
The test system of data set [14] is A549. The data set is described as follows: Anticancer activity against human A549 cells assessed as reduction in cell viability after 72 hrs by crystal voilet staining. The data set is classed as functional, cell-based. A digest of the protocol: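 A549 cells were plated at 1.7 × 10^4 per well in 6-well plates and dosed from 100X DMSO stocks (final 1% DMSO). After 72 h cells were washed twice with PBS, stained 5–15 min with 0.5% crystal violet in 95% EtOH, rinsed with cold water and air-dried.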

Data set [15] deals with A549. The data set is described as follows: Anticancer activity against human A549 cells assessed as growth inhibition at 10 to 300 uM for 72 hrs followed by 48 hrs incubation after compound wash out. The data set is classed as functional, cell-based. The method, boiled down: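 A549 cells exposed to 10, 30, 100 and 300 μM for 72 h, then washed to remove drug and given fresh drug-free medium; regrowth was checked after a further 48 h.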

Data set [16] concerns A549. Description: Cell cycle arrest in human A549 cells assessed as accumulation of cells in G1 phase at 10 uM after 72 hrs measured using propidium iodide staining by FACS analysis. Type of data set: functional, cell-based. The method, boiled down:
(§5)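 A549 cells were plated at 6.7 × 10^4 per well in 6-well plates and dosed at 0, 3 or 10 μM for 72 h (final 1% DMSO). Cells were fixed in cold 70% ethanol, then stained with 10 μg/mL propidium iodide plus RNase A for 30 min at 37°C.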

In data set [17] the test system is A549. Description: Cell cycle arrest in human A549 cells assessed as accumulation of cells in G1 phase at 3 uM after 72 hrs measured using propidium iodide staining by FACS analysis in presence of nocodazole. Type of data set: functional, cell-based. On the technique in general: In flow cytometry, cells or beads pass a laser one at a time.
The subject of data set [18] is A549. The data set is described as follows: Cell cycle arrest in human A549 cells assessed as accumulation of cells in G1 phase at 3 uM after 72 hrs measured using propidium iodide staining by FACS analysis. Type of data set: functional, cell-based. The method, boiled down: as §5
For data set [19], the system named is A549. Description: Drug uptake in human A549 cells at 30 uM after 8 hrs using MTBSTFA by LC/MS/MS analysis. Type of data set: ADME, cell-based. The following applies: a549, 8 h. The method, boiled down: as §4

As usually defined, the IC50 is the concentration that gives 50% inhibition. Low readings indicate higher potency, high ones lower potency. The term EC50 denotes the concentration needed to bring the measured effect to its halfway point.

The source made the active and inactive calls. The rule behind the calls is not given here.

Turning to `O=P(O)(O)C(Cl)(Cl)P(=O)(O)O`, in data set [1], the “growth inhibition (GI)” value is “inactive”.
`COC(=O)Nc1nc2cc(C(=O)c3cccs3)ccc2[nH]1`: the result in data set [2] was Active.
On to `CN(CCCCCl)P(=O)(CP(=O)(OCc1ccc([N+](=O)[O-])cc1)N(C)CCCCCl)OCc1ccc([N+](=O)[O-])cc1` (stereo unspecified), for which the results for the IC50 in data set [3], in [4] and in data set [8] were 15 µM, 17 µM and 13 µM, respectively. Moreover, the “Ratio IC50” value in data set [5] worked out at 1.6. The figures for the Drug uptake in data set [6], in [9] and in data set [13] were 169.3 ng, “Dose-dependent effect” and 68.6 ng, respectively. The concentration for a half-maximal effect (EC50) in data set [7] was 25 µM; in data set [12] it was 24 µM. The Activity in data set [10] is listed as <50%; in data set [11], “Active”.
With `CN(CCCCCl)P(=O)(OCc1ccc([N+](=O)[O-])cc1)C(Cl)(Cl)P(=O)(OCc1ccc([N+](=O)[O-])cc1)N(C)CCCCCl` (stereo unspecified), the IC50 in data set [3] was determined as 5.2 µM; in [4], 7.6 µM; in data set [8], 4.4 µM. Further, in [5], the “Ratio IC50” value was determined as 3.6. The results for the EC50 in data set [7] and in data set [12] were 16 µM and 19 µM, respectively. Moreover, the outcome in [14], in data set [16], in data set [17] and in data set [18] was Active. The Activity in [10] came out at 57%. Also, the “growth inhibition (GI)” value in data set [15] is “Active”.
For `O=P(O)(O)CP(=O)(O)O` [MEDRONIC ACID], the Drug uptake entry in [19] is recorded as “Active”.
